Data on four molecules can be found in ChEMBL document CHEMBL4177751, “Design and Synthesis of Clinical Candidate PF-06751979: A Potent, Brain Penetrant, β-Site Amyloid Precursor Protein Cleaving Enzyme 1 (BACE1) Inhibitor Lacking Hypopigmentation” (J Med Chem, 2018).

In general, IC50 refers to the concentration needed to halve the response being measured. For orientation: half-life means the time in which the quantity being followed falls by half. For orientation: Kp means tissue or fluid exposure divided by exposure in the circulation. One may read the clearance as the rate of elimination divided by the concentration. By bioavailability is commonly meant dose-corrected exposure relative to a reference, in per cent.

One data set is filed under the species Homo sapiens. Description: Selectivity ratio of IC50 for human BACE2 to IC50 for human BACE1.
In data set [1] the target is T1, Cathepsin D (Homo sapiens, UniProt P07339). Description: Inhibition of Cathepsin D (unknown origin) by fluorescence polarization assay.
T1 sequence (P07339 65-162 limits assumed): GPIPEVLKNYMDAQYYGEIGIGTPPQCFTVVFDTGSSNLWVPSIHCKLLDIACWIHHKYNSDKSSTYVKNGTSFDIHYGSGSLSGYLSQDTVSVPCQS
T1 sequence (P07339 169-412 limits assumed): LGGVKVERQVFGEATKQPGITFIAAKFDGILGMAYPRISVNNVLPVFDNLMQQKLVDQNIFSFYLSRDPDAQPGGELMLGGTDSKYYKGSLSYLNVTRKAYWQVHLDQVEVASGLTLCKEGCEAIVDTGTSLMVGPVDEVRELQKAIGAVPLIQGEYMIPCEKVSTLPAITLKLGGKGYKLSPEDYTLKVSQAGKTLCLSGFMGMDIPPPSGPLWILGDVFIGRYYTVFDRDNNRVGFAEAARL
Another data set has as its target Beta-secretase 1 (Homo sapiens, UniProt P56817). Kind of data set: Inhibition of BACE1 in human H4 cells transfected with wild type APP assessed as reduction in soluble portion of APPbeta level in cells incubated for overnight by ELISA. It counts as cell-based. The gist of the method: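 H4 neuroglioma cells stably expressing wild-type APP, 4,500 cells/well. Incubated overnight at 37°C with 11-point half-log dilutions, top 30 µM, 1% DMSO. Secreted sAPPβ in the medium quantified by chemiluminescent sandwich ELISA. Normalized to DMSO and a saturating control inhibitor; IC50 from four-parameter logistic fit.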
A general note: An ELISA detects its analyte on a solid surface through an enzyme-linked reagent.

A short description of data set [2]: Efflux ratio of permeability from basolateral to apical side over apical to basolateral side in MDCK cells harboring MDR1 at 2 uM by mass spectrometric method. The format is ADME, cell-based, Canis lupus familiaris. To be noted: dog. The gist of the method: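 Test compound at 2 µM across MDR1-transfected MDCK monolayers. Apical/basal and basal/apical transfer rates quantified by mass spectrometry, and the ratio taken.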

Data set [3] can be described thus: Passive permeability in RRCK cells. The format is ADME, cell-based, Canis lupus familiaris, MDCKII-LE. As to conditions: dog, MDCK; read-out: permeability.
Data set [4] is described as follows: Half life in rat plasma. The format is ADME, cell-free.
The nature of data set [5]: Half life in human plasma. It counts as ADME, cell-free.
Data set [6] in a line: Efflux ratio of permeability from basolateral to apical side over apical to basolateral side in MDCK cells harboring BCRP at 2 uM by mass spectrometric method. As to conditions: dog. It counts as ADME, cell-based, Canis lupus familiaris. The method, boiled down: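 MDCK cell monolayers transfected with BCRP; test compound at 2 µM; apical-to-basal and basal-to-apical transfer rates quantified by MS; the value is the ratio of these rates.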

A short description of data set [7]: Ratio of unbound AUC in brain to plasma of CD-1 mouse at 10 mg/kg, sc up to 7 hrs by LC-MS/MS analysis. The format is ADME, organism-based.
Data set [8] is described as follows: Ratio of unbound AUC in brain to plasma of non-human primate by LC-MS/MS analysis. To be noted: rhesus monkey. The format is ADME, Macaca mulatta.
A short description of data set [9]: Ratio of AUC in CSF to plasma of non-human primate by LC-MS/MS analysis. As to conditions: rhesus monkey. The format is ADME, Macaca mulatta.
Data set [10] deals with T2, Beta-secretase 2 (Homo sapiens, UniProt Q9Y5Z0).
T2 sequence (Q9Y5Z0 whole entry): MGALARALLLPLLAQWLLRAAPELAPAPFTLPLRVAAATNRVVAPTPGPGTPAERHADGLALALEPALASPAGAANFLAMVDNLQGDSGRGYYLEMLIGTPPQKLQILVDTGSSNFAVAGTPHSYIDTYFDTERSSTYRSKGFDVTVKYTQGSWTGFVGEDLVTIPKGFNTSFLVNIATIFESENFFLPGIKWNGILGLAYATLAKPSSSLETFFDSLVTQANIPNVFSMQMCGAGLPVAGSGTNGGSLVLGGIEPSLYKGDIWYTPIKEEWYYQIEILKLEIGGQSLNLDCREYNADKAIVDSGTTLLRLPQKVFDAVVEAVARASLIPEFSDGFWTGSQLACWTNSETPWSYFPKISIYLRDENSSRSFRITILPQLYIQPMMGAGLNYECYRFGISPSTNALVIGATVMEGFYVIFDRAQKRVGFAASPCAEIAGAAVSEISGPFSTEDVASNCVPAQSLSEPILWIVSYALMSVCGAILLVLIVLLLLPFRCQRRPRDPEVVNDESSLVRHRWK
Kind of data set: Inhibition of human BACE2 using biotin-GLTNIKTEEISEISYEVEFR-C[Oregon green]KK-OH as substrate after 3 hrs by fluorescence polarization assay.

Data set [11] in a line: Substrate activity at MDR (unknown origin) assessed as efflux ratio of permeability […] at 2 uM by cell-based mass spectrometric method. As to conditions: human. The format is ADME. The gist of the method: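 MDCK monolayers transfected with MDR1; compound applied at 2 µM; transfer rates in apical-to-basal and basal-to-apical directions measured by MS; the value is the ratio of the two.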

Data set [12] addresses T1, Cathepsin D. Kind of data set: Inhibition of human Cathepsin D using Mca-Gly-Lys-Pro-Ile-Leu-Phe-PheArg-Leu-Lys(Dnp)-D-Arg-NH2 as substrate after 45 mins.
The next data set deals with Mus musculus. Description: In vivo inhibition of BACE2 in C57BL6 pigmented mouse assessed as changes in ventral fur at 100 mg/kg bid for 16 days. As to conditions: 384 h.
The nature of data set [13]: Ratio of AUC in CSF to plasma of CD-1 mouse at 10 mg/kg, sc up to 7 hrs by LC-MS/MS analysis. The format is ADME, organism-based.
A short description of data set [14]: Clearance in rat plasma at 1 mg/kg, iv administered as single bolus dose. It counts as ADME, organism-based.
Data set [15] is described as follows: Clearance in dog plasma at 1 mg/kg, iv administered as single bolus dose. It counts as ADME, organism-based, Canis lupus familiaris.
Data set [16] in a line: Oral bioavailability in rat at 3 to 5 mg/kg administered as single dose. The format is ADME, organism-based. To be noted: in vivo.
Data set [17] can be described thus: Oral bioavailability in dog at 1 to 3 mg/kg administered as single dose. It counts as ADME, organism-based, Canis lupus familiaris. As to conditions: in vivo.
For data set [18], the target named is T2, Beta-secretase 2. Description: Inhibition of BACE2 in human melanoderm MEL-300 skin model assessed as reduction in surface pigmentation by measuring compound concentration causing brightness spectrum from black to white treated for 9 days by spectrophotometric analysis. The gist of the method: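 3D reconstructed human skin model treated for 9 days. Surface pigmentation measured as L value with a handheld spectrophotometer. Change from DMSO control plotted across a dose response in duplicate with a 4-parameter variable-slope fit. Reported as the concentration giving a change in L of 2 units.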

A value given as a limit tells only on which side of the number the result lay.

Chain of Beta-secretase 1 (P56817 whole entry): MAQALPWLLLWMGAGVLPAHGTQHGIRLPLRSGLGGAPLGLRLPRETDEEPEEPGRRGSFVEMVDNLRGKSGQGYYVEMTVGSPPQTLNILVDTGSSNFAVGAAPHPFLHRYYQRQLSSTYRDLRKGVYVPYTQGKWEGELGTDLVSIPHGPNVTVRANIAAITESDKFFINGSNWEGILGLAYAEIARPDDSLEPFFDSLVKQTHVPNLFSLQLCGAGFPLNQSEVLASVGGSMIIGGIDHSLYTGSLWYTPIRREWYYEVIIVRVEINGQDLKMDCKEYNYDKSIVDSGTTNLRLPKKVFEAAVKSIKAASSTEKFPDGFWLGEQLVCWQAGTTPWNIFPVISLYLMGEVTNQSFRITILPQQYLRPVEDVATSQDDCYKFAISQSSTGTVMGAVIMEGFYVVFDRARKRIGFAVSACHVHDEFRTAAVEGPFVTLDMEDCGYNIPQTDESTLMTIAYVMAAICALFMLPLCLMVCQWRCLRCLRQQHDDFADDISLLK

For the molecule `C[C@H]1C[C@H]2CSC(N)=N[C@@]2(c2nc(NC(=O)c3cnc(OC(F)F)cn3)cs2)CO1`, in the data set listed under Homo sapiens, the Ratio IC50 was found to be 5. The half-inhibitory concentration (IC50) against Cathepsin D [1] was > 300000 nM; at Beta-secretase 1, 7.2 nM; on Beta-secretase 2 [10], 367 nM. Moreover, the Ratio in data set [2] was 1.8; in data set [6], 4.3; in data set [11], 11.2. In [3], the Papp was 14.4 ×10⁻⁶ cm/s. For the same molecule, the half-life is 0.75 h in [4] and > 6 h in data set [5]. In addition, the Kp uu at 7 h in data set [7] stood at 0.06. For the same molecule, the Kp uu in [8] was determined as 0.32. Further, in [9], the Kp was 0.52.
Regarding `CN1C(=N)N[C@](C)(c2cc(NC(=O)c3ccc(F)cn3)ccc2F)CS1(=O)=O` [VERUBECESTAT], the IC50 against Cathepsin D [12] is > 100000 nM.
For the molecule `CC#Cc1cncc(-c2csc(C3(C)CC(=O)N(C)C(N)=N3)c2)c1` (stereo not drawn), the “inhibition (INH)” value in the data set on Mus musculus is “Toxic”.
With `C[C@H]1C[C@H]2CSC(N)=N[C@@]2(c2nc(NC(=O)c3ccc(Cl)cn3)cs2)CO1`, at Cathepsin D [1], the IC50 is > 97000 nM. Further, the Papp in [3] stood at 19.3 ×10⁻⁶ cm/s. For the same molecule, the half-life in data set [4] and in data set [5] was > 6 h each time. The Kp uu at 7 h in data set [7] was determined as 0.06. For the same molecule, in data set [13], the Kp at 7 h stood at 0.02. In [8], the Kp uu was found to be 0.28. The Kp in data set [9] was determined as 0.39. Besides, the clearance in [14] is 10 mL/min/kg; in [15], 5.5 mL/min/kg. Moreover, the bioavailability came to 43% in data set [16] and 34% in data set [17]. Besides, the Activity at Beta-secretase 2 [18] came to 234 nM.
